Measured values as given in ChEMBL document CHEMBL3351368, “Biphenyl-4-carboxylic acid [2-(1H-indol-3-yl)-ethyl]-methylamide (CA224), a nonplanar analogue of fascaplysin, inhibits Cdk4 and tubulin polymerization: evaluation of in vitro and in vivo anticancer activity” (J Med Chem, 2014).
Activity calls are given as the source filed them. No cut-off for these calls is given here.

Experiments:
[1] = AUC (0 to t) in BALB/c mouse at 1 mg/kg, iv; type: ADME, organism-based; design: dose 1 mg/kg, route intravenous; conditions: plasma
In short: (§1)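 BALB/c mice given a single dose of 1.0 mg/kg IV or 10 mg/kg orally; plasma concentration followed over time and pharmacokinetic parameters derived from the time-concentration profile.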

A549 [2] = experiment: Induction of apoptosis in p53+, pRb+ human A549 cells assessed as fragmented nuclei/distrupted cell membrane at 1 to 10 uM by DAPI staining-based flow cytometry; type: functional; conditions: TDE = time-dependent effect
NCI-H460 [3] = experiment: Antitumor activity against human NCI-H460 cells xenografted in SCID mouse assessed as inhibition of tumor growth at 100 mg/kg, ip relative to untreated control; type: functional, organism-based; design: dose 100 mg/kg
In short: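 Female SCID mice (15-24 g, 6-8 weeks) were given 5.3 × 10^6 NCI-H460 cells s.c. on the dorsal side. At 4-6 mm tumours (about 6 days) they were randomised into groups of 6 or 7 and dosed i.p. for 9 consecutive days. Tumour size was recorded every 2-5 days; weight = L × W² × 0.5. %T/C and %GI = 100 − %T/C; Student t-test versus control.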

[4] = Cell cycle arrest in mouse BNL-SVA.8 cells assessed as accumulation of cells at S phase at IC50 concentration after 48 hrs by flow cytometry (reference value: 23%); type: functional
In short: (§2)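 Normal (BNL CL2) and SV40 large T-antigen transformed (BNL SV A.8) mouse embryonic hepatic cells were treated at IC50 or IC70 concentration for 48 h. Analysis was by FACS, with apoptosis taken as % cells in the sub-G1 peak. Untreated cells served as control.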

[5] = target: Glycogen synthase kinase-3 beta (Homo sapiens) (UniProt P49841); experiment: Inhibition of human GSK3beta assessed as enzyme activity at 10 uM
Chain of Glycogen synthase kinase-3 beta (Homo sapiens) (P49841 whole entry, looked up): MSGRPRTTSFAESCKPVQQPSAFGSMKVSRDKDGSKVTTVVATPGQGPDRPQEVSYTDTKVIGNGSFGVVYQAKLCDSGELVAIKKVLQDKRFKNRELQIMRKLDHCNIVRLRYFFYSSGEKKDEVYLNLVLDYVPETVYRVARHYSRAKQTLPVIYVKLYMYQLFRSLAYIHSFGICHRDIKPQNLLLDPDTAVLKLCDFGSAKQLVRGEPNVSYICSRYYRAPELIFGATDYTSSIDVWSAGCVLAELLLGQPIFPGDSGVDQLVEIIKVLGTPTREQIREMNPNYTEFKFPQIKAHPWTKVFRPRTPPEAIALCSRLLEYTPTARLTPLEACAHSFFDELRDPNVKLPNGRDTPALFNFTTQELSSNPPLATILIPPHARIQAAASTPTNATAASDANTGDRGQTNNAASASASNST

A549 [6] = experiment: Anticancer activity against p53+, pRb+ human A549 cells assessed as reduction in colony formation efficiency at 1.4 uM after 24 hrs by visual count/crystal violet staining method; type: functional; conditions: A549, 24 h
In short: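 Long-term survival assay. A549 and Calu-1 cells treated with a range of concentrations, colonies counted, efficiency expressed as percent of colonies versus untreated cultures. Means and standard deviations of three independent experiments.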

Homo sapiens [7] = organism: Homo sapiens; experiment: Selectivity ratio of IC50 for human CDK2/cyclin A to IC50 for human CDK4/cyclin D1
[8] = target: Platelet-derived growth factor receptor (Homo sapiens) (UniProt P09619+P16234); experiment: Inhibition of human PDGFR assessed as enzyme activity at 10 uM; type: protein-complex assay
[9] = Antitumor activity against human HCT116 cells xenografted in SCID mouse assessed as inhibition of tumor growth at 100 mg/kg, ip relative to untreated control; type: functional; conditions: HCT-116, ip, route intraperitoneal
In short: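 SCID male mice, 18-25 g, 6-8 weeks old, received 6.6 × 10^6 HCT-116 cells subcutaneously on the dorsal side. Randomized into groups of 7 at 4-6 mm tumors (about 5 days), then dosed intraperitoneally for 9 consecutive days. Tumor size recorded every 2-5 days, weight = L×W²×0.5; %GI = 100 − %T/C. Body weight taken daily relative to start; Student t-test.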

Tubulin (Homo sapiens) [10] = target: T1, Tubulin (Homo sapiens) (UniProt P68371+Q9H4B7+P0DPH7+P68366+Q13509+Q71U36+P04350+Q3ZCM7+P07437+P68363+Q9BQE3+Q6PEY2+Q13885+Q9BVA1+Q9BUF5); experiment: Inhibition of tubulin (unknown origin) polymerization assessed as decrease in Vmax measured at 25 uM by spectrophotometry
[11] = Cell cycle arrest in mouse BNL-CL2 cells assessed as accumulation of cells at S phase at IC50 concentration after 48 hrs by flow cytometry (reference value: 15%); type: functional; in short: as §2
[12] = Maximum tolerated dose in ip dosed Swiss mouse assessed as body weight change treated for 5 days; type: ADME, organism-based; conditions: in vivo
In short: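 Swiss albino mice, 6 per group, are dosed intraperitoneally once daily for five days (Q1D x 5) at several doses. The formulation contains Tween 20. Body weight is tracked over a two-week study, and MTD is set as the dose giving >10% weight loss; a drop of >20% is rated highly significant.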

Tubulin (Homo sapiens) [13] = target: T1, Tubulin (Homo sapiens); experiment: Inhibition of tubulin polymerization in p53+, pRb+ human A549 cells assessed as paclitaxel-mediated polymerization treated followed by compound treatment measured after 30 mins by Western blot analysis; type: cell-based
CYP2D6 = CYP2D6 (Homo sapiens, UniProt P10635); experiment: Inhibition of human recombinant CYP2D6 at 10 uM; type: ADME
Chain of CYP2D6 (P10635 whole entry): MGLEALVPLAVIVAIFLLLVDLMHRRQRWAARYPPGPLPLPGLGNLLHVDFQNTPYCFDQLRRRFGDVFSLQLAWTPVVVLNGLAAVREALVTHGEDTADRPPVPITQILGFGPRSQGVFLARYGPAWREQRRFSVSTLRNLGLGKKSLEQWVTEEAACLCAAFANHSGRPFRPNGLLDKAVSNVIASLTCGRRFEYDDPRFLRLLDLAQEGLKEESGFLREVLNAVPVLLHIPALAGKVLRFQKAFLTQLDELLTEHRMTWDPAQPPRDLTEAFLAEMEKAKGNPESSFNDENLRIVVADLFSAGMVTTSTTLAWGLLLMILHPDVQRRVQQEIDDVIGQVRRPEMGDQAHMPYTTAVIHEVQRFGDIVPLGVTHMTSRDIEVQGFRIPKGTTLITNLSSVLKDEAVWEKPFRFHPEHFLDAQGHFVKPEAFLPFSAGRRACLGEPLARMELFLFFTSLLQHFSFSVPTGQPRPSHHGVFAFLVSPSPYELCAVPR

[14] = Cell cycle arrest in mouse BNL-CL2 cells assessed as accumulation of cells at G0/G1 phase at IC50 concentration after 48 hrs by flow cytometry (reference value: 57%); type: functional; in short: as §2
NCI-H1299 [15] = experiment: Induction of apoptosis in p53 null, pRb+ human NCI-H1299 cells assessed as fragmented nuclei/distrupted cell membrane at 1 to 10 uM by DAPI staining-based flow cytometry; conditions: TDE = time-dependent effect
A549 [16] = experiment: Cell cycle arrest in human A549 cells assessed as accumulation of cells at S phase at IC50 concentration after 24 hrs by flow cytometry (reference value: 29%); type: functional
[17] = AUC (0 to infinity) in BALB/c mouse at 10 mg/kg, po; type: ADME, organism-based; design: time infinity, dose 10 mg/kg, route oral; conditions: plasma; in short: as §1
NCI-H1299 [18] = experiment: Cell cycle arrest in human NCI-H1299 cells assessed as accumulation of cells at S phase at IC50 concentration after 24 hrs by flow cytometry (reference value: 21%); type: functional
NCI-H358 = experiment: Cell cycle arrest in human NCI-H358 cells assessed as accumulation of cells at G2/M phase at IC50 concentration after 12 hrs by flow cytometry in presence of nocodazole for 18 hrs (reference value: 42%); type: functional
[19] = Cell cycle arrest in mouse BNL-SVA.8 cells assessed as accumulation of cells at subG1 phase at IC50 concentration after 48 hrs by flow cytometry (reference value: 0%); type: functional; in short: as §2
[20] = Volume of distribution at steady state in BALB/c mouse at 1 mg/kg, iv; type: ADME, organism-based; design: dose 1 mg/kg, route intravenous; conditions: in vivo, read-out: Vdss; in short: as §1
[21] = target: CDK6/cyclin D1 (Homo sapiens) (UniProt P24385+Q00534); experiment: Inhibition of human CDK6/cyclinD1 assessed as enzyme activity at 10 uM; type: protein-complex assay
NCI-H460 [22] = experiment: Induction of apoptosis in p53+, pRb+ human NCI-H460 cells assessed as fragmented nuclei/distrupted cell membrane at 1 to 10 uM by DAPI staining-based flow cytometry; type: functional; conditions: TDE = time-dependent effect
Homo sapiens [23] = organism: Homo sapiens; experiment: Inhibition of human PKA assessed as enzyme activity at 10 uM
[24] = target: Cyclin-dependent kinase 7/ cyclin H (Homo sapiens) (UniProt P51946+P50613); experiment: Inhibition of human CDK7/cyclinH assessed as enzyme activity at 10 uM; type: protein-complex assay
[25] = Cmax in BALB/c mouse at 10 mg/kg, po; type: ADME, organism-based; design: dose 10 mg/kg, route oral; conditions: in vivo; in short: as §1

For `CN(CCc1c[nH]c2ccccc12)C(=O)c1ccc(-c2ccccc2)cc1`, the AUC(0-t) [1] was 187 ng·h/mL, the Activity (A549 [2]) was “tde” and the Activity (NCI-H460 [3]) was “Active”. The Activity [4] was 21%, the inhibition [5] was “inactive” and the inhibition at 1.4 µM (A549 [6]) was 50%. For the same compound, the Ratio IC50 (Homo sapiens [7]) was 84, the inhibition [8] was “inactive” and the inhibition in vivo at 100 mg/kg [9] was 80%. For the same compound, the Activity (milli optical density/minute) (Tubulin (Homo sapiens) [10]) was 0.4, the Activity [11] was 9% and the MTD at 120 h [12] was 1000 mg/kg. For the same compound, the inhibition (Tubulin (Homo sapiens) [13]) was “Dose-dependent effect”, the inhibition at 10 µM (CYP2D6) was 14% and the Activity [14] was 34%. For the same compound, the Activity (NCI-H1299 [15]) was “tde”, the Activity (A549 [16]) was 4% and the AUC(0-inf) [17] was 182 ng·h/mL. For the same compound, the Activity (NCI-H1299 [18]) was 10%, the Activity (NCI-H358) was 74% and the Activity [19] was 31%. The Vd [20] was 1.76 L/kg, the inhibition [21] was “inactive” and the Activity (NCI-H460 [22]) was “tde”. For the same compound, the inhibition (Homo sapiens [23]) was “inactive”, the inhibition [24] was “inactive” and the Cmax [25] was 190 ng/mL.
